The source of these data is ChEMBL document CHEMBL4138159, “Design, synthesis and evaluation of amino-substituted 1H-phenalen-1-ones as anti-leishmanial agents” (Eur J Med Chem, 2018).

Series [1] relates to Leishmania donovani. The experiment in a line: Antileishmanial activity against Leishmania donovani MHOM/IN/90/GE1F8R promastigotes after 72 hrs by Alamarblue assay. The format is functional, organism-based. In a few lines: (§1)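 Log-phase promastigotes (10⁵/well, grown in Schneider's medium with 10% FBS at 26 °C) added to serial compound dilutions in phenol red-free RPMI 1640 with 10% heat-inactivated FBS, plus 10% alamarBlue. Incubated 72 h at 27 °C in the dark. Read at 560 nm against 590 nm reference. Single-concentration screen at 25 µM. IC50 by non-linear regression. Three experiments, each in duplicate.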

In series [2] the test system is Leishmania amazonensis. The experiment in a line: Antileishmanial activity against Leishmania amazonensis MHOM/BR/77/LTB0016 promastigotes after 72 hrs by Alamarblue assay. The series is classed as functional, organism-based. The settings on record: MHOM/BR/77/LTB0016, 72 h. In a few lines:
as §1

Series [3] concerns Leishmania donovani. Put plainly: Antileishmanial activity against Leishmania donovani MHOM/IN/90/GE1F8R promastigotes at 25 uM after 72 hrs by Alamarblue assay relative to control. The series is classed as functional. In a few lines: as §1
In series [4] the test system is Leishmania amazonensis. Put plainly: Antileishmanial activity against Leishmania amazonensis MHOM/BR/77/LTB0016 promastigotes at 25 uM after 72 hrs by Alamarblue assay relative to control. The format is functional. In a few lines:
as §1

Series [5] has as its system Leishmania amazonensis. The experiment in a line: Induction of mitochondrial membrane potential loss in Leishmania amazonensis MHOM/BR/77/LTB0016 promastigotes at antileishmanial IC90 after 24 hrs by JC-1 staining-based spectrofluorometric analysis. The series is classed as functional, organism-based.
Series [6] concerns Leishmania amazonensis. Put plainly: Antileishmanial activity against Leishmania amazonensis MHOM/BR/77/LTB0016 amastigotes infected in mouse J774A.1 cells assessed as reduction in transformation of rescued amastigotes to promastiogtes after 24 hrs by Alamarblue assay. The format is functional, organism-based. The conditions noted are these: MHOM/BR/77/LTB0016, J774.A1, 24 h.

Series [7] in a line: Cytotoxicity against mouse J774A.1 cells. The format is cell-based, J774.A1.
A short description of series [8]: Selectivity index, ratio of CC50 for mouse J774A.1 cells to IC50 for Leishmania amazonensis MHOM/BR/77/LTB0016 amastigotes infected in mouse J774A.1 cells. The series is classed as toxicity, cell-based. The conditions noted are these: read-out: Ratio CC50/IC50. In a few lines:
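SI = CC50 in J774A.1 macrophages divided by IC50 against intracellular L. amazonensis amastigotes.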

Series [9] relates to Leishmania amazonensis. The experiment in a line: Potency index, ratio of miltefosine IC50 to compound IC50 for Leishmania amazonensis MHOM/BR/77/LTB0016 amastigotes infected in mouse J774A.1 cells. The format is functional.
Series [10] relates to Leishmania donovani. The experiment in a line: Antileishmanial activity against Leishmania donovani MHOM/SD/00/1S-2D promastigotes preincubated for 2 hrs followed by compound wash measured after 48 hrs by MTT assay. The series is classed as functional, organism-based.

Activity calls are given as the source filed them. The calls are words filed in the database; no cut-off is given here. A value given as a limit tells only on which side of the number the result lay.

As to `CCCNC1=CC(=O)c2cccc3cccc1c23`, the concentration for half-maximal inhibition (IC50) with Leishmania donovani [1] and in the series with Leishmania amazonensis [2] was above 25 µM each time.
On to `CN(CCO)C1=Cc2cccc3cccc(c23)C1=O`, for which the IC50 in the series on Leishmania donovani [1] and in the series with Leishmania amazonensis [2] was above 25 µM in each case. Moreover, the Activity with Leishmania donovani [3] and in the series on Leishmania amazonensis [4] was below 25% each time.
Take `CN(C)CCNC1=Cc2cccc3cccc(c23)C1=O`: the half-maximal inhibitory concentration (IC50) is 9.6 µM in the series on Leishmania donovani [1], 6 µM in the series on Leishmania amazonensis [2] and 0.9 µM in the series with Leishmania amazonensis [6]. For the same compound, the result in the series on Leishmania amazonensis [5] was Active. Besides, in series [7], the CC50 is 122 µM. Moreover, in series [8], the selectivity ratio stood at 136. Further, the “Ratio IC50” value with Leishmania amazonensis [9] is 3 - 5.
As to `O=C1C(O)=Cc2cccc3ccc(-c4ccccc4)c1c23`, in the series with Leishmania donovani [10], the half-maximal inhibitory concentration (IC50) was in the range of 35 to 40 µM.
Compound `COC1=Cc2cccc3ccc(-c4ccccc4)c(c23)C1=O` returned a 50% inhibitory concentration (IC50) in the series on Leishmania donovani [10] of 35 to 40 µM.
Regarding `O=C1C(N2CCN(Cc3ccccc3)CC2)=Cc2cccc3cccc1c23`, the IC50 in the series on Leishmania donovani [1] came to 26.4 µM; with Leishmania amazonensis [2], 24 µM; with Leishmania amazonensis [6] it was 2.4 µM. The result with Leishmania amazonensis [5] was inactive. The compound also displayed a half-maximal cytotoxic concentration (CC50) in [7] of 122 µM. Further, the selectivity ratio in series [8] amounted to 51.
`O=C1C=C(N2CCOCC2)c2cccc3cccc1c23`: the IC50 in the series on Leishmania donovani [1] and with Leishmania amazonensis [2] was above 25 µM in each case.
As for `O=C1C(Nc2ccccn2)=Cc2cccc3cccc1c23`, the IC50 with Leishmania donovani [1] and in the series with Leishmania amazonensis [2] was above 25 µM throughout.
With `O=C1C(NCc2ccccc2)=Cc2cccc3cccc1c23`, the IC50 with Leishmania donovani [1] and in the series with Leishmania amazonensis [2] was above 25 µM in each case.
In the case of `O=C1C=Cc2cccc3ccc(N4CCCCC4)c1c23`, the IC50 in the series on Leishmania donovani [1] and in the series on Leishmania amazonensis [2] was above 25 µM throughout.
Regarding `CN(C)CCNc1ccc2cccc3c2c1C(=O)C=C3`, the concentration for half-maximal inhibition (IC50) in the series on Leishmania donovani [1] came to 2.8 µM; in the series with Leishmania amazonensis [2] it was 1.4 µM; in the series with Leishmania amazonensis [6], 0.7 µM. Also, the outcome in the series on Leishmania amazonensis [5] was Active. The CC50 in series [7] came to 38.9 µM. Further, the selectivity ratio in [8] amounted to 55.6.
In the case of `O=C1C=Cc2c(NCc3ccccc3)ccc3cccc1c23`, the 50% inhibitory concentration (IC50) in the series on Leishmania donovani [1] and in the series with Leishmania amazonensis [2] was above 25 µM each time.
Turning to `O=C1C=Cc2cccc3cccc1c23` [PERINAPHTHENONE], the half-maximal inhibitory concentration (IC50) in the series with Leishmania donovani [1] and in the series with Leishmania amazonensis [2] was above 25 µM throughout.
Take `CCCCCCCCCCCCCCCCOP(=O)([O-])OCC[N+](C)(C)C` [MILTEFOSINE]: the IC50 is 3.3 µM with Leishmania donovani [1], 6.5 µM with Leishmania amazonensis [2] and 3.1 µM in the series on Leishmania amazonensis [6]. Also, in the series with Leishmania amazonensis [5], the outcome was Active. Moreover, the CC50 in series [7] was found to be 73.7 µM. Moreover, the selectivity ratio in series [8] worked out at 23.8.
On to `CCCNC1=Cc2cccc3cccc(c23)C1=O`, for which the 50% inhibitory concentration (IC50) with Leishmania donovani [1] and with Leishmania amazonensis [2] was above 25 µM in each case. For the same compound, the Activity in the series on Leishmania donovani [3] and with Leishmania amazonensis [4] was below 25% throughout.
Consider `O=C1C=Cc2cccc3ccc(Nc4ccccc4)c1c23`, for which the IC50 with Leishmania donovani [1] and in the series with Leishmania amazonensis [2] was above 25 µM in each case.
Regarding `O=C1C=Cc2cccc3ccc(N4CCN(c5ncccn5)CC4)c1c23`, the IC50 in the series on Leishmania donovani [1] and in the series with Leishmania amazonensis [2] was above 25 µM in each case.
With `O=C1C=Cc2cccc3ccc(N4CCOCC4)c1c23`, the IC50 in the series with Leishmania donovani [1] and in the series on Leishmania amazonensis [2] was above 25 µM in each case.
In the case of `O=C1C=Cc2cccc3ccc(Nc4ccccn4)c1c23`, the half-inhibitory concentration (IC50) in the series on Leishmania donovani [1] and in the series with Leishmania amazonensis [2] was above 25 µM each time.
As for `CN(C)CCNC1=CC(=O)c2cccc3cccc1c23`, the 50% inhibitory concentration (IC50) in the series with Leishmania donovani [1] was 4.3 µM; in the series on Leishmania amazonensis [2], 2.1 µM; in the series on Leishmania amazonensis [6] it was 0.6 µM. Besides, the outcome in the series on Leishmania amazonensis [5] was Active. Further, the CC50 in series [7] was 95.6 µM. Besides, the selectivity ratio in [8] amounted to 159. In the series on Leishmania amazonensis [9], the “Ratio IC50” value is 3 - 5.
Take `O=C1C=Cc2cccc3ccc(NCCO)c1c23`: the IC50 is above 25 µM in the series with Leishmania donovani [1] and 27.4 µM in the series on Leishmania amazonensis [2].
On to `CN(C)CCNc1ccc2cccc3c2c1C=CC3=O`, for which the IC50 in the series on Leishmania donovani [1] is 32.7 µM; in the series on Leishmania amazonensis [2], 7.2 µM.
For `CCCNc1ccc2cccc3c2c1C(=O)C=C3`, in that order: above 25 µM and above 25 µM.
For the compound `O=C1C(N2CCN(c3ncccn3)CC2)=Cc2cccc3cccc1c23`, the concentration for half-maximal inhibition (IC50) in the series with Leishmania donovani [1] and in the series on Leishmania amazonensis [2] was above 25 µM each time.
Regarding `NC1=Cc2cccc3cccc(c23)C1=O`, the 50% inhibitory concentration (IC50) in the series with Leishmania donovani [1] and with Leishmania amazonensis [2] was above 25 µM throughout. Further, the Activity in the series on Leishmania donovani [3] and in the series on Leishmania amazonensis [4] was below 25% in each case.
With `O=C1C=C(N2CCN(Cc3ccccc3)CC2)c2cccc3cccc1c23`, the IC50 was determined as 24 µM in the series with Leishmania donovani [1], 9.7 µM in the series with Leishmania amazonensis [2] and 1.1 µM in the series on Leishmania amazonensis [6]. For the same compound, in the series with Leishmania amazonensis [5], the result was Active. Also, the CC50 in [7] was 28.5 µM. Moreover, the selectivity ratio in series [8] stood at 26.
As to `O=C1C=C(N2CCCCC2)c2cccc3cccc1c23`, the half-maximal inhibitory concentration (IC50) in the series on Leishmania donovani [1] and in the series on Leishmania amazonensis [2] was above 25 µM throughout.
Turning to `N#Cc1ccc(NC2=Cc3cccc4cccc(c34)C2=O)cc1`, the IC50 with Leishmania donovani [1] and in the series with Leishmania amazonensis [2] was above 25 µM in each case.
`O=C1C=Cc2cccc3ccc(O)c1c23`: the half-inhibitory concentration (IC50) in the series with Leishmania donovani [1] and with Leishmania amazonensis [2] was above 25 µM throughout.
As for `O=C1C(Nc2ccccc2)=Cc2cccc3cccc1c23`, the IC50 in the series on Leishmania donovani [1] and in the series with Leishmania amazonensis [2] was above 25 µM each time.
Regarding `Nc1ccc2cccc3c2c1C(=O)C=C3`, the 50% inhibitory concentration (IC50) is above 25 µM in the series with Leishmania donovani [1] and 26.2 µM in the series with Leishmania amazonensis [2].
For `O=C1C(Nc2cccnc2)=Cc2cccc3cccc1c23`, the concentration for half-maximal inhibition (IC50) in the series with Leishmania donovani [1] and with Leishmania amazonensis [2] was above 25 µM each time. Also, the Activity in the series on Leishmania donovani [3] and in the series on Leishmania amazonensis [4] was below 25% throughout.
`O=C1C(N2CCOCC2)=Cc2cccc3cccc1c23`: the IC50 with Leishmania donovani [1] and with Leishmania amazonensis [2] was above 25 µM in each case.
For `O=C1C=Cc2cccc3ccc(NCc4ccccc4)c1c23`, the half-inhibitory concentration (IC50) with Leishmania donovani [1] was determined as 8.3 µM; with Leishmania amazonensis [2] it was 3.5 µM; in the series on Leishmania amazonensis [6], 2.3 µM. Besides, the outcome in the series on Leishmania amazonensis [5] was Active. The 50% cytotoxic concentration (CC50) in series [7] was determined as 9.4 µM. The selectivity ratio in series [8] is 4.1.
`O=C1C=Cc2c(N3CCN(Cc4ccccc4)CC3)ccc3cccc1c23`: the IC50 with Leishmania donovani [1] was 26.3 µM; with Leishmania amazonensis [2], 17.5 µM.
Consider `CN(CCO)c1ccc2cccc3c2c1C(=O)C=C3`, for which the half-inhibitory concentration (IC50) with Leishmania donovani [1] and in the series on Leishmania amazonensis [2] was above 25 µM in each case.
Turning to `CN(CCO)C1=CC(=O)c2cccc3cccc1c23`, the IC50 with Leishmania donovani [1] and in the series with Leishmania amazonensis [2] was above 25 µM each time.
Turning to `O=C1C=Cc2cccc3ccc(N4CCN(Cc5ccccc5)CC4)c1c23`, the results for the 50% inhibitory concentration (IC50) with Leishmania donovani [1], in the series on Leishmania amazonensis [2] and in the series on Leishmania amazonensis [6] were 14 µM, 11.6 µM and 0.6 µM, respectively. Besides, in the series on Leishmania amazonensis [5], the result was inactive. The same compound showed a CC50 in [7] of 91.7 µM. The selectivity ratio in series [8] is 153. Also, the “Ratio IC50” value with Leishmania amazonensis [9] is reported as 3 - 5.
In the case of `O=C1C=C(NCc2ccccc2)c2cccc3cccc1c23`, the IC50 in the series on Leishmania donovani [1] and with Leishmania amazonensis [2] was above 25 µM in each case.
For `N#Cc1ccc(Nc2ccc3cccc4c3c2C(=O)C=C4)cc1`, the IC50 in the series on Leishmania donovani [1] and with Leishmania amazonensis [2] was above 25 µM in each case.
As for `O=C1C=Cc2cccc3ccc(Nc4cccnc4)c1c23`, the IC50 in the series on Leishmania donovani [1] and with Leishmania amazonensis [2] was above 25 µM in each case.
With `O=C1C=C(N2CCN(c3ncccn3)CC2)c2cccc3cccc1c23`, the IC50 in the series with Leishmania donovani [1] and in the series on Leishmania amazonensis [2] was above 25 µM each time.
